From PMC7947324 (Pharmacology Research & Perspectives, 2021)
Entries after “also recorded” stand apart in the source; their conditions may differ.

Legend:
INS‐1 (832/3) cells [1] = assay: INS‐1; assay type: cell-based, rat; conditions: for effect of antagonist on the PGE2 dose–response (GSIS): 10 µM antagonist, PGE2 1 pM to 50 μM; for effect of agonist on GSIS (dose–response) / concentration from which the agonist reduces GSIS: agonist alone; for effect of agonist on GSIS (dose–response): 1 pM to 50 or 100 μM, 16.7 mM glucose; for reduction of GSIS at high concentration compared with PGE2: 50–100 µM; for effect of antagonist on the sulprostone dose–response (GSIS): sulprostone 1 pM to 50 μM
Procedure, shortened: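 INS‐1 (832/3) cells (passage 35 or below) plated and cultured 72 h before GSIS. Agonists tested from 1 pM to 10, 50 or 100 µM, with or without 20 µM EP3 antagonist or 10 µM other EP antagonists. Insulin measured by in‐house ELISA and expressed relative to 16.7 mM glucose. N = 3–5 independent experiments, mean ± SEM, two‐way ANOVA with Holm–Sidak.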

INS‐1 (832/3) cells [2] = assay: Membrane phospholipid AA and EPA composition of INS‐1; assay type: cell-based, rat; conditions: 100 μM AA‐enriched medium, 48 h
INS‐1 (832/3) cells [3] = assay: Relative gene expression by qPCR in INS‐1; assay type: cell-based, rat; conditions: for Ptges expression vs. control: 2^ΔΔCt method, AA enrichment alone or 10 ng/ml IL‐1β
rat EP1 receptor = conditions: cited from earlier work
rat EP3 receptor = conditions: cited from earlier work
mouse DP2 receptor [4] = conditions: ref Table 3; cited from earlier work
mouse DP2 receptor [5] = assay: Published agonism at mouse DP2 receptor; assay type: biochemical; conditions: from published pKi values of Table 3
INS‐1 (832/3) cells [6] = conditions: cited from earlier work
INS‐1 (832/3) cells [7] = assay: Total insulin content of INS‐1; assay type: cell-based, rat; conditions: 10 ng/ml, regardless of fatty acid treatment
Procedure, shortened: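 Cells at 70% confluence were cultured 48 h in medium with 1% fatty acid‐free BSA, with or without 100 μM AA, then 24 h with vehicle or 10 ng/ml IL‐1β. Assay groups were 1.7 mM glucose, 16.7 mM glucose, 16.7 mM + 10 nM agonist, and 16.7 mM + 20 µM EP3 antagonist. Secreted insulin was given as percent of content; content and secretion by in‐house ELISA. N = 3–4, mean ± SEM, two‐way ANOVA with Holm–Sidak.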

INS‐1 (832/3) cells [8] = assay: PGE2 production; assay type: cell-based, rat; conditions: BSA or AA cultured cells, 10 ng/mL IL‐1β or vehicle

Compound: PF‐04418948
- effect of antagonist on the PGE2 dose–response (GSIS) (INS‐1 (832/3) cells [1]): no effect

Compound: COc1ccc(Br)cc1S(=O)(=O)NC(=O)/C=C/c1ccccc1Cc1ccc2ccccc2c1 [L798,106]
- effect of antagonist on GSIS reduced by PGD2, PGF2α, cicaprost or U‐46619 (INS‐1 (832/3) cells [1]; 20 μM L798,106): fully restores INS‐1 (832/3) GSIS
- increase in GSIS vs. 16.7 mM glucose alone (INS‐1 (832/3) cells [1]; 20 µM, AA enrichment and 10 ng/ml IL‐1β pretreatment): ~ 30%
- effect of antagonist alone on GSIS (INS‐1 (832/3) cells [1]; 20 µM, no IL‐1β treatment, control and AA‐enriched cells): no potentiating effect; also recorded: unaffected
- increase of the IC50 for PGE2 (reduction of GSIS) by antagonist (INS‐1 (832/3) cells [1]; PGE2 1 pM to 10 μM with and without 20 μM L798,106): over 100 fold

Compound: COc1ccc2c(c1)c(CC(=O)O)c(C)n2C(=O)c1ccc(Cl)cc1 [Indomethacin, indomethacin]
- effect of agonist on GSIS (dose–response) (INS‐1 (832/3) cells [1]): no significant effect
- effect of agonist on GSIS (dose–response) (INS‐1 (832/3) cells [1]; listed as indomethacin): no effect on GSIS

Compound: CCCCC/C=C\C/C=C\C/C=C\C/C=C\CCCC(=O)O [AA, arachidonic acid]
- AA abundance in membrane phospholipids vs controls (INS‐1 (832/3) cells [2]): 4 fold
- AA:EPA ratio vs controls (INS‐1 (832/3) cells [2]): 25 fold
- Ptges expression vs. control (INS‐1 (832/3) cells [3]): ~ 3.5 fold

Compound: CC#CCC(C)[C@H](O)/C=C/[C@@H]1[C@H]2C/C(=C/CCCC(=O)O)C[C@H]2C[C@H]1O (stereo partly drawn) [Iloprost, iloprost]
- agonist type at rat EP1 receptor (rat EP1 receptor): only a partial agonist
- agonist type at rat EP3 receptor (rat EP3 receptor): full agonist
- effect of agonist on GSIS (dose–response) (INS‐1 (832/3) cells [1]): dose‐dependently reduces GSIS; also recorded: significantly reduce INS‐1 cell GSIS

Compound: CCCCC[C@H](O)/C=C/[C@H]1[C@H](O)CC(=O)[C@@H]1C/C=C\CCCC(=O)O [PGE2]
- potentiation of GSIS (INS‐1 (832/3) cells [1]; 10 nM, AA‐enriched cells pretreated with IL‐1β): approximately twofold
- effect on GSIS (INS‐1 (832/3) cells [1]; 10 nM, IL‐1β‐treated control (BSA) cells): no further inhibitory effect
- effect on GSIS (INS‐1 (832/3) cells [1]; 10 nM, cells without IL‐1β, with or without AA enrichment): blunts INS‐1 (832/3) GSIS regardless of AA enrichment
- effect of agonist on GSIS (dose–response) (INS‐1 (832/3) cells [1]): reduces INS‐1 (832/3) GSIS in a dose‐dependent manner; also recorded: significantly reduce INS‐1 cell GSIS
- maximal reduction in GSIS (INS‐1 (832/3) cells [1]; maximal potency): ~ 60%
- agonist type at mouse DP2 receptor (mouse DP2 receptor [4]): full agonist
- reduced potency at DP2 as compared to EP3 (mouse DP2 receptor [5]): ~ 3000 fold

Compound: CCCCC[C@H](O)/C=C/[C@H]1C(=O)C[C@H](O)[C@@H]1C/C=C\CCCC(=O)O [PGD2]
- reduction of GSIS at high concentration compared with PGE2 (INS‐1 (832/3) cells [1]): nearly reaching the maximal potency of PGE2
- concentration from which the agonist reduces GSIS (INS‐1 (832/3) cells [1]): 1 µM

Compound: CC/C=C\C[C@H](O)/C=C/[C@H]1[C@H](O)CC(=O)[C@@H]1C/C=C\CCCC(=O)O [PGE3]
- effect on INS‐1 cell GSIS (INS‐1 (832/3) cells [6]): significantly reduce INS‐1 cell GSIS

Compound: CCCCc1nn(-c2ccccc2C(F)(F)F)c(=O)n1Cc1ccc(-c2ccccc2S(=O)(=O)NC(=O)c2sccc2C)cc1 [L161,982]
- effect of antagonist on the PGE2 dose–response (GSIS) (INS‐1 (832/3) cells [1]): excluded from mediating the effect of PGE2 on GSIS
- effect of antagonist on the sulprostone dose–response (GSIS) (INS‐1 (832/3) cells [1]; 10 μM antagonist): neither SC51089, AH2384B, SC19220, nor L161,982 affecting the sulprostone dose–response

Compound: CS(=O)(=O)NC(=O)CCC/C=C\C[C@H]1C(=O)C[C@@H](O)[C@@H]1/C=C/[C@@H](O)COc1ccccc1 [Sulprostone, sulprostone]
- effect of agonist on GSIS (dose–response) (INS‐1 (832/3) cells [1]): nearly identical results as with PGE2; also recorded: significantly reduce INS‐1 cell GSIS

Compound: CCCCC[C@H](O)/C=C/[C@@H]1[C@@H](C/C=C\CCCC(=O)O)[C@@H](O)C[C@H]1O [PGF2α]
- reduction of GSIS at high concentration compared with PGE2 (INS‐1 (832/3) cells [1]): nearly reaching the maximal potency of PGE2
- concentration from which the agonist reduces GSIS (INS‐1 (832/3) cells [1]): 1 µM

Compound: CC(=O)NNC(=O)N1Cc2ccccc2Oc2ccc(Cl)cc21 [SC19220]
- effect of antagonist on the PGE2 dose–response (GSIS) (INS‐1 (832/3) cells [1]): neither of two EP1 antagonists, SC19220 or SC51089, affect the PGE2 dose–response
- effect of antagonist on the sulprostone dose–response (GSIS) (INS‐1 (832/3) cells [1]; 10 μM antagonist): neither SC51089, AH2384B, SC19220, nor L161,982 affecting the sulprostone dose–response

Compound: CCC#CC[C@H](C)[C@H](O)C#C[C@@H]1[C@H]2C/C(=C/COCC(=O)O)C[C@H]2C[C@H]1O [Cicaprost, cicaprost]
- reduction of GSIS at high concentration compared with PGE2 (INS‐1 (832/3) cells [1]): nearly reaching the maximal potency of PGE2
- concentration from which the agonist reduces GSIS (INS‐1 (832/3) cells [1]): 1 µM

Compound: SC51089
- effect of antagonist on the PGE2 dose–response (GSIS) (INS‐1 (832/3) cells [1]): neither of two EP1 antagonists, SC19220 or SC51089, affect the PGE2 dose–response
- effect of antagonist on the iloprost dose–response curve (GSIS) (INS‐1 (832/3) cells [1]; 10 μM antagonist, iloprost 1 pM to 100 μM): no effect
- effect of antagonist on the sulprostone dose–response (GSIS) (INS‐1 (832/3) cells [1]; 10 μM antagonist): neither SC51089, AH2384B, SC19220, nor L161,982 affecting the sulprostone dose–response

Compound: O=C(O)CC/C=C\CC[C@H]1[C@H](N2CCOCC2)C(=O)C[C@H]1OCc1ccc(-c2ccccc2)cc1 [AH2384B]
- effect of antagonist on the PGE2 dose–response (GSIS) (INS‐1 (832/3) cells [1]): excluded from mediating the effect of PGE2 on GSIS
- effect of antagonist on the sulprostone dose–response (GSIS) (INS‐1 (832/3) cells [1]; 10 μM antagonist): neither SC51089, AH2384B, SC19220, nor L161,982 affecting the sulprostone dose–response

Compound: IL‐1β: Interleukin‐1β, cytokine used at 10 ng/ml to mimic the diabetic state and induce PGE2 production
- reduction of insulin content (INS‐1 (832/3) cells [7]): ~50%
- Ptger1 expression (INS‐1 (832/3) cells [3]; 10 ng/ml IL‐1β): unaffected
- Ptger3 expression upregulation (INS‐1 (832/3) cells [3]; 10 ng/ml IL‐1β): ~ 6 fold
- Ptger4 expression upregulation (INS‐1 (832/3) cells [3]; 10 ng/ml IL‐1β): ~ 10 fold
- Ptges2 expression induction (INS‐1 (832/3) cells [3]; 10 ng/ml IL‐1β): ~ 2 fold
- Ptges3 expression induction (INS‐1 (832/3) cells [3]; 10 ng/ml IL‐1β): ~ 2.5 fold
- Ptgs1 expression induction (INS‐1 (832/3) cells [3]; 10 ng/ml IL‐1β): 2–4 fold
- Ptgs2 expression induction (INS‐1 (832/3) cells [3]; 10 ng/ml IL‐1β): ~ 10 fold
- Ptges expression vs. control (INS‐1 (832/3) cells [3]): ~ 100 fold
- substrate‐dependent PGE2 production (INS‐1 (832/3) cells [8]): only induced with IL‐1β treatment

Compound: CCCCC[C@H](O)/C=C/[C@H]1[C@H](O)CC(=O)[C@@H]1CCCCCCC(=O)O [PGE 1]
- effect on INS‐1 cell GSIS (INS‐1 (832/3) cells [6]): significantly reduce INS‐1 cell GSIS
